Results published in ChEMBL document CHEMBL3232837, “Synthesis and evaluation of new Hsp90 inhibitors based on a 1,4,5-trisubstituted 1,2,3-triazole scaffold” (J Med Chem, 2014).
Active and inactive are the calls of the source. No cut-off for these calls is given here.

Tests used:
[1] = molecular target: Heat shock protein HSP 90-beta (Homo sapiens) (UniProt P08238); assay: Inhibition of HSP90 in human A431 cells overexpressing EGFR assessed as downregulation of EGFR protein expression after 24 hrs by Western blot analysis; type: cell-based; conditions: A-431
Heat shock protein HSP 90-beta (Homo sapiens), sequence (P08238 whole entry): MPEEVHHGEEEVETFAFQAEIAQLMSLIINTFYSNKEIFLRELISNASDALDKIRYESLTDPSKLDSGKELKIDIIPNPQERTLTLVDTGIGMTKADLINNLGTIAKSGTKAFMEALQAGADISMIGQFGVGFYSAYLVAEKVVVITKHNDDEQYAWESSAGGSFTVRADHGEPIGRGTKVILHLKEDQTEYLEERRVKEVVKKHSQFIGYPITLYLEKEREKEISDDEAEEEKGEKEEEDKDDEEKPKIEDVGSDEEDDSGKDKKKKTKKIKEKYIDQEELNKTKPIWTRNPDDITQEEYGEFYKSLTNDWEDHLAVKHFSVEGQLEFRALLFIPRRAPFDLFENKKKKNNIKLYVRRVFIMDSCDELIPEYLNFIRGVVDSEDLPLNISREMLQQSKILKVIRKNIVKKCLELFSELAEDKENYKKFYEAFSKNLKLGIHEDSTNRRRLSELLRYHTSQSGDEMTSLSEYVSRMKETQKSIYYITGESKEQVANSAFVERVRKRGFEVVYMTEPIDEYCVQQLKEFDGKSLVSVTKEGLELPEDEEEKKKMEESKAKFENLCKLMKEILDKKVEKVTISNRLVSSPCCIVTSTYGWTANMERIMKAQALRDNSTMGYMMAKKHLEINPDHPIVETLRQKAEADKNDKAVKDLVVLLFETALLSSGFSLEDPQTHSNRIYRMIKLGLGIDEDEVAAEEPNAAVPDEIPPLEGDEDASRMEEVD
Outline: (§1)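 A431 cells treated 24 h after seeding for 24 h over a concentration range; 17-DMAG 0.2 µM as reference. Cells lysed in RIPA buffer with protease and phosphatase inhibitors, protein measured by Bradford. Equal protein run on SDS-PAGE and blotted to nitrocellulose, then probed for EGFR, Cdk4, Akt, Hsp70 and actin. ECL detection; densitometry normalized to β-actin. Run at least twice.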

Mus musculus [2] = assay: Toxicity in CD-1 nude mouse xenografted with human A431 cells overexpressing EGFR assessed as body weight loss at 8 mg/kg, ip administered as q4d/week for 2 weeks starting 3 days after tumor injection measured on day 5 post last dose relative to vehicle-treated control; type: organism-based, A-431; parameters: dose 8 mg/kg, route intraperitoneal; conditions: in vivo
Outline: (§2)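 Female athymic nude mice carrying s.c. xenografts, dosed i.p. (mg/10 mL/kg per administration) starting 3 days after tumor injection. BWL% = 100 − (mean BW day x/mean BW day 1 × 100), day 1 being the first treatment day. Maximum BWL% recorded. Lethal toxicity counted as deaths before the first control death.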

Mus musculus [3] = assay: Toxicity in CD-1 nude mouse xenografted with human GTL16 cells overexpressing c-Met assessed as mortality at 5 mg/kg, ip administered as q4d/week for 2 weeks starting 3 days after tumor injection measured on day 5 post last dose relative to vehicle-treated control; type: organism-based; parameters: dose 5 mg/kg, route intraperitoneal; conditions: in vivo
Outline: (§3)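 S.c. right-flank xenografts, 5 × 10^6 cells, in female athymic nude mice 5-6 weeks old. Intraperitoneal dosing in 10 mL/kg from day 3 post-implant. Lethal toxicity counted as deaths in treated mice occurring before the first control mouse died, reported as dead/treated (8 per group). Body weight loss was also tracked from the first treatment day.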

Mus musculus [4] = assay: In vivo inhibition of HSP90 in human A431 cells overexpressing EGFR xenografted in CD-1 nude mouse assessed as induction of HSP70 protein expression at 8 mg/kg, ip administered as q4d/week for 2 weeks starting 3 days after tumor injection measured at 2 hrs post last dose by Western blot analysis; type: functional, organism-based; parameters: dose 8 mg/kg; conditions: A-431
Outline: (§4)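 Nude-mouse s.c. xenografts given i.p. compound from day 3. Tumors excised 2 h (A431) or 6 h (GTL-16) after last dose and homogenized in tissue protein extraction reagent with 10 µg/ml protease inhibitor cocktail. Whole lysates analysed by Western blot with actin as loading control; two tumor samples per group shown.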

Mus musculus [5] = assay: (§5) In vivo inhibition of HSP90 in human GTL16 cells overexpressing c-Met xenografted in CD-1 nude mouse assessed as downregulation of c-Met protein expression at 8 mg/kg, ip administered as q4d/week for 2 weeks starting 3 days after tumor injection measured at 6 hrs post last dose by Western blot analysis; type: functional, organism-based; parameters: dose 8 mg/kg; outline: as §4
Mus musculus [6] = assay: Toxicity in CD-1 nude mouse xenografted with human GTL16 cells overexpressing c-Met assessed as body weight loss at 5 mg/kg, ip administered as q4d/week for 2 weeks starting 3 days after tumor injection measured on day 5 post last dose relative to vehicle-treated control; type: organism-based; parameters: dose 5 mg/kg, route intraperitoneal; conditions: in vivo; outline: as §2
Mus musculus [7] = assay: In vivo inhibition of HSP90 in human A431 cells overexpressing EGFR xenografted in CD-1 nude mouse assessed as downregulation of AKT protein expression at 8 mg/kg, ip administered as q4d/week for 2 weeks starting 3 days after tumor injection measured at 2 hrs post last dose by Western blot analysis; type: functional, organism-based; parameters: dose 8 mg/kg; conditions: A-431; outline: as §4
[8] = molecular target: Heat shock protein HSP 90-beta (Homo sapiens) (UniProt P08238); assay: Inhibition of HSP90 in human A431 cells overexpressing EGFR assessed as downregulation of AKT protein expression after 24 hrs by Western blot analysis; type: cell-based; conditions: A-431; outline: as §1
Mus musculus [9] = assay: Toxicity in CD-1 nude mouse xenografted with human A431 cells overexpressing EGFR assessed as mortality at 8 mg/kg, ip administered as q4d/week for 2 weeks starting 3 days after tumor injection measured on day 5 post last dose relative to vehicle-treated control; type: organism-based, A-431; parameters: dose 8 mg/kg, route intraperitoneal; conditions: in vivo; outline: as §3
[10] = molecular target: Heat shock protein HSP 90-beta (Homo sapiens) (UniProt P08238); assay: Inhibition of HSP90 in human A431 cells overexpressing EGFR assessed as downregulation of CDK4 protein expression after 24 hrs by Western blot analysis; type: cell-based; conditions: A-431; outline: as §1
Mus musculus [11] = assay: In vivo inhibition of HSP90 in human A431 cells overexpressing EGFR xenografted in CD-1 nude mouse assessed as downregulation of EGFR protein expression at 8 mg/kg, ip administered as q4d/week for 2 weeks starting 3 days after tumor injection measured at 2 hrs post last dose by Western blot analysis; type: functional, organism-based; parameters: dose 8 mg/kg; conditions: A-431; outline: as §4
NCI-H460 = assay: Cytotoxicity against human NCI-H460 cells assessed as growth inhibition after 72 hrs by SRB assay; type: functional, cell-based; conditions: NCI-H460, 72 h
Outline: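 NCI-H460 cells grown in RPMI-1640 with 10% heat-inactivated FBS, seeded at about 10% confluence and allowed 24 h recovery. Exposed to graded drug concentrations or solvent for 72 h. Surviving fraction measured by sulforhodamine B. IC50 is the concentration giving a 50% drop in cell number vs vehicle, from dose-response curve fitting; mean of n=4 with SD.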

Mus musculus [12] = assay: as §5, with “of CDK4” for “of c-Met”; type: functional, organism-based; parameters: dose 8 mg/kg; outline: as §4
Mus musculus [13] = assay: as §5, with “of AKT” for “of c-Met”; type: functional, organism-based; parameters: dose 8 mg/kg; outline: as §4
A-431 = assay: Antitumor activity against human A431 cells overexpressing EGFR xenografted in CD-1 nude mouse assessed as tumor growth inhibition at 8 mg/kg, ip administered as q4d/week for 2 weeks starting 3 days after tumor injection measured on day 5 post last dose relative to vehicle-treated control; type: functional; conditions: A-431, ip, route intraperitoneal, read-out: TGI
Outline: (§6)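 Female athymic nude mice, 5-6 weeks old, inoculated s.c. in right flank with 5 × 10^6 exponentially growing tumor cells. Intraperitoneal dosing in 10 mL/kg, starting 3 days post-implant. Tumor volume = d²·D/2 from calipered shortest and longest diameters, measured biweekly. TVI% = 100 − (mean TV treated/mean TV control × 100), scored 5 days after last dose. Mann-Whitney test vs vehicle group; 8 mice per group.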

Mus musculus [14] = assay: In vivo inhibition of HSP90 in human A431 cells overexpressing EGFR xenografted in CD-1 nude mouse assessed as downregulation of CDK4 protein expression at 8 mg/kg, ip administered as q4d/week for 2 weeks starting 3 days after tumor injection measured at 2 hrs post last dose by Western blot analysis; type: functional, organism-based; parameters: dose 8 mg/kg; conditions: A-431; outline: as §4
[15] = molecular target: Heat shock protein HSP 90-alpha (Homo sapiens, UniProt P07900); assay: Displacement of GM-FITC from full-length recombinant human Hsp90-alpha after 4 hrs by fluorescence polarization assay
Mus musculus [16] = assay: In vivo inhibition of HSP90 in human GTL16 cells overexpressing c-Met xenografted in CD-1 nude mouse assessed as induction of HSP70 protein expression at 8 mg/kg, ip administered as q4d/week for 2 weeks starting 3 days after tumor injection measured at 6 hrs post last dose by Western blot analysis; type: functional, organism-based; parameters: dose 8 mg/kg; outline: as §4
[17] = Antitumor activity against human GTL16 cells overexpressing c-Met xenografted in CD-1 nude mouse assessed as tumor growth inhibition at 5 mg/kg, ip administered as q4d/week for 2 weeks starting 3 days after tumor injection measured on day 5 post last dose relative to vehicle-treated control; type: functional; conditions: GTL 16, ip, route intraperitoneal, read-out: TGI; outline: as §6
[18] = molecular target: Heat shock protein HSP 90-beta (Homo sapiens) (UniProt P08238); assay: Inhibition of HSP90 in human A431 cells overexpressing EGFR assessed as induction of HSP70 protein expression after 24 hrs by Western blot analysis; type: cell-based; conditions: A-431; outline: as §1

CCNC(=O)c1nnn(-c2cc(C(C)C)c(O)cc2O)c1-c1ccc(CN2CCCC(O)C2)cc1 (stereo not given)
inhibition [1]: Dose-dependent effect | Imax (Mus musculus [2]): 7% | Activity (Mus musculus [3]): Non-toxic | inhibition (Mus musculus [4]): Active | inhibition (Mus musculus [5]): Active | Imax (Mus musculus [6]): 17% | inhibition (Mus musculus [7]): Active | inhibition [8]: Dose-dependent effect | Activity (Mus musculus [9]): Non-toxic | inhibition [10]: Dose-dependent effect | inhibition (Mus musculus [11]): Active | IC50 (NCI-H460): 62 nM | inhibition (Mus musculus [12]): Active | inhibition (Mus musculus [13]): Active | inhibition in vivo at 8 mg/kg (A-431): 45% | inhibition (Mus musculus [14]): Active | IC50 [15]: 23 nM | inhibition (Mus musculus [16]): Active | inhibition in vivo at 5 mg/kg [17]: 42% | inhibition [18]: Dose-dependent effect
